Measurements published in ChEMBL document CHEMBL4765368, “Structure guided design and synthesis of furyl thiazolidinedione derivatives as inhibitors of GLUT 1 and GLUT 4, and evaluation of their anti-leukemic potential” (Eur J Med Chem, 2020).
Calls of active or inactive are those of the source. The rule behind the calls is not given here.

Legend:
Homo sapiens = species on record: Homo sapiens; assay: Selectivity ratio of IC50 for inhibition of transport activity of human GLUT4 expressed in hexose transporter deficient W4000fgy1 erg4 yeast cells to IC50 for inhibition of transport activity of human GLUT1 expressed in hexose transporter deficient VW4000fgy1 yeast cells; type: cell-based
Method in brief: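 GLUT1 (VW4000fgy1) or GLUT4 (VW4000fgy1erg4) hxt0 yeast were grown on maltose and then glucose and resuspended in PBS pH 7.4 at OD600 ~10. Compound was used at 0.1–100 μM, final 1% DMSO. Uptake of 5 mM 14C-glucose over 10 min was stopped with ice-cold quench buffer, filtered and counted by scintillation. IC50 was taken from dose-response curves of three independent measurements.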

K562 = assay: Cytotoxicity against human K562 cells assessed as reduction in cell viability measured after 48 hrs by Hoechst 33342/propidium iodide staining based imaging analysis; type: functional
Method in brief: (§1)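 Cells were seeded at 10,000 per well (HS-27 at 3,000) in 10% FBS RPMI (leukemic lines) or DMEM (MDA-MB-231, HS-27). Compound in DMSO (1% v/v final) at 0.5–100 µM for 48 h. Hoechst 33342 and PI were added 2 h before automated imaging; dead cells were co-stained. Quadruplicates. CC50 was taken by linear interpolation between the two concentrations nearest 50% death.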

[1] = biological target: T1, Solute carrier family 2, facilitated glucose transporter member 5 (Homo sapiens) (UniProt P22732); assay: Inhibition of transport activity of human GLUT5 expressed in hexose transporter deficient VW4000 yeast cells assessed as reduction in transporter-mediated [14C]-fructose uptake into cells at 100 uM measured after 10 mins by scintillation counting method; type: cell-based
T1 sequence (whole entry): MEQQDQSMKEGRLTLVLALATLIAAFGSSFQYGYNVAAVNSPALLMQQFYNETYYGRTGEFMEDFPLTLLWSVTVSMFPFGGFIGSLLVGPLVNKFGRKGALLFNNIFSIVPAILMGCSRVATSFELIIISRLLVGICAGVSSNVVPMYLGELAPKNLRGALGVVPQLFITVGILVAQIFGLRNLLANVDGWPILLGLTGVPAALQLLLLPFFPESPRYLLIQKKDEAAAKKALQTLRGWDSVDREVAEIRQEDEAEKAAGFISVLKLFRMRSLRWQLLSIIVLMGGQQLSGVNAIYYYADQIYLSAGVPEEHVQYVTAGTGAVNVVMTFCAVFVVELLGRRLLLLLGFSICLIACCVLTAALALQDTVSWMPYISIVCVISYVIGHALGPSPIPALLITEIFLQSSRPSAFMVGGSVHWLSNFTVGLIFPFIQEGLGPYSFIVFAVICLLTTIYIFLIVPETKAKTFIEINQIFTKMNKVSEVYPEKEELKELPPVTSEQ
Method in brief: (§2)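 The hxt0 yeast strain expressing one human GLUT was grown at 30 °C and resuspended in PBS pH 7.4 at OD600 ~10. Uptake was started with 14C-glucose at 5 mM final (GLUT1, GLUT4) or 14C-fructose at 10 mM final (GLUT5). It was quenched after 10 min with ice-cold 0.1 M KPi/0.1 M LiCl pH 5.5, filtered and counted by scintillation. Compound at 100 μM with 1% DMSO; DMSO control and phloretin 200 μM (GLUT1/4) or MSNBA 100 μM (GLUT5) as references. Triplicates.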

[2] = biological target: T2, Solute carrier family 2, facilitated glucose transporter member 4 (Homo sapiens) (UniProt P14672); assay: Inhibition of transport activity of human GLUT4 expressed in hexose transporter deficient […] erg4 yeast cells assessed as reduction in transporter-mediated [14C]-hexose uptake into cells at 100 uM measured after 10 mins by scintillation counting method relative to control; type: cell-based; method in brief: as §2
T2 sequence (whole entry): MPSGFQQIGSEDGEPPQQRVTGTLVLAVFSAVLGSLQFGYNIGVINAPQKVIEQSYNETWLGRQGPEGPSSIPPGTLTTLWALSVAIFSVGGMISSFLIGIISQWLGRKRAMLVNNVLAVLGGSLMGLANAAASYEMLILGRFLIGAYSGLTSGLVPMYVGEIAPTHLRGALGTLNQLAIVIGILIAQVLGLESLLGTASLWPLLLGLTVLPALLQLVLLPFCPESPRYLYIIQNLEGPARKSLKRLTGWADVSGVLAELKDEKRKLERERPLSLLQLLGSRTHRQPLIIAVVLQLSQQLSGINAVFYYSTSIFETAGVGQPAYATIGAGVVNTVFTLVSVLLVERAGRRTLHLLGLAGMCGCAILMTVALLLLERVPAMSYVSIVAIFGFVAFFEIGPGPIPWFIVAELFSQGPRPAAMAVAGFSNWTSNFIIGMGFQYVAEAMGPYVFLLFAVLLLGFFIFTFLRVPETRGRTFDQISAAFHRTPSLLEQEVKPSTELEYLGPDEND

CCRF-CEM [3] = assay: Cell cycle arrest in human CCRF-CEM cells assessed as increase in accumulation at sub-G0/G1 phase measured after 72 hrs by NIM-DAPI staining based flow cytometry; type: functional
Method in brief: (§3)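 An asynchronous CEM culture was seeded at 100,000 cells/well in 1 mL complete RPMI and exposed to 10, 25 or 50 μM for 72 h. Controls were untreated cells, DMSO and hydrogen peroxide. Cells were pelleted at 262 g, resuspended, and stained with NIM-DAPI, which permeabilizes and stains DNA in one step. About 100,000 events per sample were read by flow cytometry. Triplicates.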

CCRF-CEM [4] = assay: Cell cycle arrest in human CCRF-CEM cells assessed as decrease in accumulation at G2/M phase measured after 72 hrs by NIM-DAPI staining based flow cytometry; type: functional; method in brief: as §3
[5] = Toxicity in SCID mouse assessed as distress at 1000 mg/kg, ip administered as single dose measured within 6 hrs; type: organism-based; conditions: in vivo
[6] = Cytotoxicity against human WBC assessed as reduction in cell viability measured after 48 hrs by MTT assay; type: tissue-based
Method in brief: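 WBCs were isolated from donor blood by HiSep density centrifugation, followed by RBC lysis and PBS washes, and held overnight at 37 °C with 5% CO2. Compound at 2.5–100 μM for 48 h. After two PBS washes, MTT was added for 4 h at 37 °C, formazan was dissolved in DMSO, and absorbance was read at 570 nm. IC50 taken from the dose-response curve.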

CCRF-CEM [7] = assay: Induction of apoptosis in human CCRF-CEM cells assessed as necrotic cells at CC50 measured after 24 hrs by AnnexinV-FITC/propidium iodide staining based flow cytometry analysis relative to control; type: functional
Method in brief: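 CCRF-CEM cells in RPMI with 10% FBS were seeded in 24-well plates, incubated overnight, given fresh medium, then treated for 24 h. Cells were PBS-washed, spun at 500 g for 5 min at 4 °C, and resuspended in ice-cold binding buffer. They were stained with annexin V-FITC and PI for 15 min on ice in the dark, then read by flow cytometry. Untreated cells were the negative control; triplicates.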

MDA-MB-231 = assay: Cytotoxicity against human MDA-MB-231 cells assessed as reduction in cell viability measured after 48 hrs by Hoechst 33342/propidium iodide staining based imaging analysis; type: functional; method in brief: as §1

| Compound | Ratio IC50 (Homo sapiens) | CC50 (K562) | inhibition [1] | inhibition [2] | Activity (CCRF-CEM [3]) | Activity (CCRF-CEM [4]) | Activity [5] | IC50 [6] | Activity (CCRF-CEM [7]) | CC50 (MDA-MB-231) |
| --- | --- | --- | --- | --- | --- | --- | --- | --- | --- | --- |
| O=C(CN1C(=O)S/C(=C/c2ccco2)C1=O)Nc1ccc(Cl)c(Cl)c1 | 10 | 43.3 µM | inactive | > 50% | – | – | – | – | – | – |
| O=C(CN1C(=O)S/C(=C/c2ccco2)C1=O)Nc1nc2ccccc2s1 | – | 91.9 µM | inactive | > 50% | Dose-dependent effect | Dose-dependent effect | Non-Toxic | 187 µM | 16.6% | 45.1 µM |
